Reference: ChEMBL document CHEMBL1128427, “Novel inhibitors of the nuclear factor of activated T cells (NFAT)-mediated transcription of beta-galactosidase: potential immunosuppressive and antiinflammatory agents” (J Med Chem, 1995)

Assays:
[1] = Inhibition of nuclear factor of activated T-cells (NFAT) mediated transcription of beta-galactosidase in J.NFATZ.1 cells; format: functional, cell-based, T-cell
Jurkat [2] = assay: Binding affinity was measured on jurkat cell membrane using [3H3C] as radioligand.; format: functional, cell membranes, Homo sapiens
Jurkat [3] = assay: Binding affinity was measured on jurkat cell membrane using [3H3C] as radioligand; format: functional, cell membranes, Homo sapiens
Jurkat [4] = assay: Inhibition of beta-galactosidase as expression in J.NFATZ.1 cells at 10 uM mediated by nuclear factor of activated T-cells transcription; format: functional
Jurkat [5] = assay: Concentration required to inhibit nuclear factor of activated T-cells mediated transcription of beta-galactosidases expression in J.NFATZ.1 cells; Not active; format: functional, cell-based
Outline: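 J.NFATZ.1 cells, 1.25×10^5 per well, were stimulated with PMA (2 ng/mL final) and ionomycin (25 μM final) in the presence of compound (0.1% DMSO final). Incubation 5 h at 37 °C. Cells were lysed and incubated 1 h at 37 °C with 4-methylumbelliferyl β-D-galactoside (10 μg/mL final, pH 7.8). Fluorescence read at […]. IC50 obtained by four-parameter logistic fit.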

Structure (SMILES)	IC50 ([1]; T-cell) [nM]	further results
CCCCOc1ccc(Cn2cc3c(=O)n(C)c(=O)n(CC(C)C)c3c2)cc1	190	–
CC(C)Cn1c(=O)n(C)c(=O)c2cn(C(c3ccccc3)c3ccccc3)cc21	1460	–
COc1ccc(Cn2cc3c(c2CN2CCOCC2)c(=O)n(C)c(=O)n3CC(C)C)cc1	800	Ki (Jurkat [3]): 315 nM
COC(=O)c1ccc(CNc2ccc3c(c2)c(=O)n(C)c(=O)n3CC(C)C)cc1	–	Inhibition (Jurkat [4]): 35%
CC(C)Cn1c(=O)n(C)c(=O)c2cn([C@H](C)c3ccccc3)cc21	1200	Ki (Jurkat [3]): 562 nM
CC(C)Cn1c(=O)n(C)c(=O)c2cc(OCc3ccccc3)ccc21	2500	–
CNC(=O)CCCn1c(=O)c2cn(Cc3cccc4ccccc34)cc2n(CC(C)C)c1=O	–	IC50 (Jurkat [5]): Not Active
COc1ccc(Cn2cc3c(c2SC)c(=O)n(C)c(=O)n3CC(C)C)cc1	360	Ki (Jurkat [3]): 305 nM
CC(C)Cn1c(=O)n(C)c(=O)c2cn(Cc3ccc(Cl)cc3)cc21	435	–
CC(C)Cn1c(=O)n(C)c(=O)c2ccc(OCc3ccccc3)cc21	2050	–
CC(C)Cn1c(=O)n(C)c(=O)c2cc(CCc3ccccc3)ccc21	4030	–
CC(C)Cn1c(=O)n(C)c(=O)c2cc3c(cc21)O[C@H](c1ccccc1)O3	2250	–
COc1ccc(Cn2cc3c(=O)n(C)c(=O)n(CC(C)C)c3c2)cc1OC	378	–
CC(C)Cn1c(=O)n(C)c(=O)c2cn([C@@H](C)c3ccccc3)cc21	1300	Ki (Jurkat [3]): 301 nM
CC(C)Cn1c(=O)n(C)c(=O)c2cc(NCc3ccc(C(=O)O)cc3)ccc21	–	Inhibition (Jurkat [4]): 30%
CSc1ccc(Cn2cc3c(=O)n(C)c(=O)n(CC(C)C)c3c2)cc1	260	–

Structure (SMILES)	IC50 ([1]; T-cell) [nM]	further results
CC(C)Cn1c(=O)n(C)c(=O)c2cc(NCc3ccccc3)ccc21	4470	–
CC(C)Cn1c(=O)[nH]c(=O)c2cn(C3Cc4cccc5cccc3c45)cc21 (centres undefined)	660	Ki (Jurkat [3]): 454 nM
CC(C)Cn1c(=O)n(C)c(=O)c2cn(Cc3ccc(O)cc3)cc21	640	–
CC(C)Cn1c(=O)n(C)c(=O)c2cc3c(cc21)O[C@](C)(c1ccccc1)O3	4480	–
CC(C)Cn1c(=O)n(C)c(=O)c2cn(Cc3ccc(C(F)(F)F)cc3)cc21	1300	–
CC(C)Cn1c(=O)n(C)c(=O)c2ccc(NCc3ccccc3)cc21	–	Inhibition (Jurkat [4]): 40%
CC(C)Cn1c(=O)n(C)c(=O)c2cc(NCc3ccc(C(C)(C)C)cc3)ccc21	–	Inhibition (Jurkat [4]): 34%
COc1ccc(Cn2cc3c(=O)n(C)c(=O)n(CC(C)C)c3c2)cc1I	166	–
COc1ccc(Cn2cc3c(=O)n(C)c(=O)n(CC(C)C)c3c2)c(OC)c1	310	Ki (Jurkat [3]): 88 nM
CC(C)Cn1c(=O)n(C)c(=O)c2cn(C3CCc4ccccc43)cc21 (centres undefined)	186	–
CC(C)Cn1c(=O)n(C)c(=O)c2cn(Cc3ccc(O)c(I)c3)cc21	89	–
CC(C)Cn1c(=O)n(C)c(=O)c2cn(C3Cc4ccccc4C3)cc21	312	Ki (Jurkat [3]): 4.8 nM
CC(C)Cn1c(=O)n(C)c(=O)c2cc(NCc3ccccc3F)ccc21	1320	–
CCC(C)n1c(=O)n(C)c(=O)c2cn(C3Cc4cccc5cccc3c45)cc21 (stereo in doubt; 5g3)	–	IC50 ([1]; t-cell): 17 nM
CCC(C)n1c(=O)n(C)c(=O)c2cn(C3Cc4cccc5cccc3c45)cc21 (stereo in doubt; 5g4)	–	IC50 ([1]; t-cell): 48 nM
CCC(C)n1c(=O)n(C)c(=O)c2cn(C3Cc4cccc5cccc3c45)cc21 (stereo in doubt; 5g)	–	IC50 ([1]; t-cell): 5.4 nM

Further lines, with some results ahead:

IC50 ([1]; T-cell) [nM]	Structure (SMILES)	further results
8	CC(C)Cn1c(=O)n(C)c(=O)c2cn(C3Cc4cccc5cccc3c45)cc21 (centres undefined)	–
260	CC(C)Cn1c(=O)n(C)c(=O)c2cn(Cc3ccccc3Cl)cc21	Ki (Jurkat [2]): 122 nM
89	CSc1c2c(=O)n(C)c(=O)n(CC(C)C)c2cn1Cc1cccc2ccccc12	–
275	COc1cccc(Cn2cc3c(=O)n(C)c(=O)n(CC(C)C)c3c2)c1	–
26	CC(C)Cn1c(=O)n(C)c(=O)c2cn(Cc3cccc4ccccc34)cc21	Ki (Jurkat [2]): 23 nM
90	CCn1c(=O)c2cn(Cc3cccc4ccccc34)cc2n(CC(C)C)c1=O	–
275	COc1ccccc1Cn1cc2c(=O)n(C)c(=O)n(CC(C)C)c2c1	Ki (Jurkat [2]): 170 nM
440	CCn1c(=O)n(C)c(=O)c2cn(Cc3cccc4ccccc34)cc21	–
140	Cn1c(=O)c2cn(Cc3cccc4ccccc34)cc2n(CC2CC2)c1=O	–
3950	CC(O)Cn1c(=O)n(C)c(=O)c2cn(Cc3cccc4ccccc34)cc21 (centres undefined)	Ki (Jurkat [3]): 697 nM
150	Cc1c2c(cn1Cc1cccc3ccccc13)c(=O)n(C)c(=O)n2CC(C)C	–
75	CC(C)Cn1c(=O)n(C)c(=O)c2cn(Cc3ccc4ccccc4c3)cc21	Ki (Jurkat [2]): 29.4 nM
21.5	CC(C)n1c(=O)n(C)c(=O)c2cn(Cc3cccc4ccccc34)cc21	Ki (Jurkat [3]): 15.3 nM
1210	Cn1c(=O)c2cn(Cc3cccc4ccccc34)cc2n(CC2CCCCC2)c1=O	–
6	CC(C)Cn1c(=O)n(C)c(=O)c2c(SCCCO)n(Cc3cccc4ccccc34)cc21	Ki (Jurkat [3]): 1.1 nM
3000	CC(C)Cn1c(=O)[nH]c(=O)c2cn(Cc3cccc4ccccc34)cc21	–
815	CC(C)CCn1c(=O)n(C)c(=O)c2cn(Cc3cccc4ccccc34)cc21	–
630	CC(C)Cn1c(=O)n(C)c(=O)c2cn(Cc3ccccc3F)cc21	–
320	Cc1ccc(Cn2cc3c(=O)n(C)c(=O)n(CC(C)C)c3c2)cc1	–
240	COc1ccc(Cn2cc3c(=O)n(C)c(=O)n(CC(C)C)c3c2)cc1	–
870	CC(C)Cn1c(=O)n(C)c(=O)c2cn(Cc3ccccc3)cc21	–
224	COc1cccc(Cn2cc3c(=O)n(C)c(=O)n(CC(C)C)c3c2)c1OC	–
1200	CC(C)Cn1c(=O)n(C)c(=O)c2cn(Cc3cccc(Cl)c3Cl)cc21	–
